Data set [1] deals with T1, chymotrypsin (Bos taurus, UniProt P00766). In words: Chymotrypsin assay. The format is biochemical. The method in brief: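 Enzyme (4 units/mL, in cold 1 mM HCl) and BTEE (1.18 mM) in 80 mM Tris-HCl, pH 7.8, made fresh. BTEE, buffer, CaCl2 and test compound (MeOH dilution series; MeOH blank) were equilibrated at 25 °C, then enzyme added last. A256 followed continuously: 3 min uninhibited, 30 s intervals with inhibitor. Activity in BTEE units/mL; IC50 by nonlinear regression.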

The conditions of data set [2]: cited from earlier work.
Data set [3] has as its system Vibrio cholerae secreted serine protease activity. The settings on record: as low as in cultures of T2S mutants, averaged; cited from earlier work.
In data set [4] the target is T1, chymotrypsin. The settings on record: cited from earlier work.
Data set [5] deals with NCI-H460 lung cancer cells. The settings on record: cited from earlier work.
For data set [6], the system named is neuro-2a neuroblastoma cells. The settings on record: read-out: IC50 neuro-2a neuroblastoma cells; cited from earlier work.

SMILES strings stand for the structures. Read-outs that look alike come from different tables or passages of the source. *1 amine or outer side, *2 acyl side, *3 side chain or, on linkers, in order; H or OH if unused. Where a SMILES comes first, the peptide text is derived from it. Bridges are numbered along the chain shown (N, C = ends). [ ]: non-standard residue; d: D form. The star is where a group is joined. Ahp(3S,6R)alloIle = CC[C@@H](C)[C@@H](C(=O)[*:2])N1C(=O)[C@@H](N[*:1])CC[C@H]1O; Propanoyl(2R-OMe,3-OSO3H) = CO[C@H](COS(=O)(=O)O)C(=O)*; NMeTyr(3-Br,OMe) = CN[C@@H](Cc1ccc(OC)c(Br)c1)C(=O)O; Cit = NC(=O)NCCC[C@H](N)C(=O)O; Butyryl = CCCC(=O)*

In general, IC50 refers to the point on the concentration scale where inhibition reaches its midpoint.

Consider `CC[C@@H](C)[C@H]1C(=O)N(C)[C@@H](Cc2ccc(OC)c(Br)c2)C(=O)N[C@@H]([C@@H](C)CC)C(=O)O[C@H](C)[C@H](NC(=O)[C@H](NC(=O)[C@H](O)COS(=O)(=O)O)C(C)C)C(=O)N[C@@H](CCCCN)C(=O)N[C@H]2CC[C@@H](O)N1C2=O` [Jizanpeptin A (1), Jizanpeptin A], for which the IC50 in data set [1] was over 10 µM.

Compound `CC[C@@H](C)[C@H]1C(=O)N(C)[C@@H](Cc2ccc(OC)c(Br)c2)C(=O)N[C@@H]([C@@H](C)CC)C(=O)O[C@H](C)[C@H](NC(=O)[C@H](NC(=O)[C@@H](COS(=O)(=O)O)OC)C(C)C)C(=O)N[C@@H](CCCCN)C(=O)N[C@H]2CC[C@@H](O)N1C2=O` [Jizanpeptin B (2), Jizanpeptin B] yielded a concentration for half-maximal inhibition (IC50) in data set [1] of over 10 µM.

Turning to `CC[C@@H](C)[C@H]1C(=O)N(C)[C@@H](Cc2ccc(OC)c(Br)c2)C(=O)N[C@@H]([C@@H](C)CC)C(=O)O[C@H](C)[C@H](NC(=O)[C@@H](NC(=O)[C@@H](COS(=O)(=O)O)OC)C(C)C)C(=O)N[C@@H](CCCCN)C(=O)N[C@H]2CC[C@@H](O)N1C2=O` [Jizanpeptin C (3), Jizanpeptin C], in data set [1] (standardized assay conditions, up to 10 μM), the “efficacy as a chymotrypsin inhibitor” value was “full efficacy”.

In data set [1], `CC[C@@H](C)[C@H]1C(=O)N(C)[C@@H](Cc2ccc(OC)c(Br)c2)C(=O)N[C@@H]([C@@H](C)CC)C(=O)O[C@H](C)[C@H](NC(=O)[C@@H](NC(=O)[C@@H](COS(=O)(=O)O)OC)[C@@H](C)CC)C(=O)N[C@@H](CCCCN)C(=O)N[C@H]2CC[C@@H](O)N1C2=O` [Jizanpeptin D (4), Jizanpeptin D] ({Propanoyl(2R-OMe,3-OSO3H)}-ITK[Ahp(3S,6R)alloIle][NMeTyr(3-Br,OMe)]I; ester 2-C) returned a half-maximal inhibitory concentration (IC50) of over 10 µM.

With `CC[C@@H](C)[C@H]1C(=O)N(C)[C@@H](Cc2ccc(OC)c(Br)c2)C(=O)N[C@@H]([C@@H](C)CC)C(=O)O[C@H](C)[C@H](NC(=O)[C@H](NC(=O)[C@@H](COS(=O)(=O)O)OC)C(C)C)C(=O)N[C@@H](CCCNC(=N)N)C(=O)N[C@H]2CC[C@@H](O)N1C2=O` [Jizanpeptin E (5), Jizanpeptin E], in data set [1], the 50% inhibitory concentration (IC50) is over 10 µM.

In the case of `C/C=C1/NC(=O)C(NC(=O)C(NC(=O)C(CO)OC)C(C)C)C(C)OC(=O)C(C(C)C)NC(=O)C(Cc2ccccc2)N(C)C(=O)C(Cc2ccccc2)N2C(=O)C(CCC2O)NC1=O` (stereo not drawn) [dolastatin 13], in data set [2] (terminal Gac), the “cytotoxicity” value is recorded as “nanomolar cytotoxicity”.

As for `CC(=O)N[C@@H](CC(C)C)C(=O)N[C@@H](CC(C)C)C(=O)N[C@H](C=O)CCCNC(=N)N` [leupeptin], the “reduction in fluorescence, positive control” value in data set [3] is listed as 93%.

For the compound `C/C=C1\NC(=O)[C@@H](NC(=O)[C@H](CCc2ccc(O)cc2)NC(=O)[C@H](C)NC(=O)[C@H](O)COS(=O)(=O)O)[C@@H](C)OC(=O)[C@H](C(C)C)NC(=O)[C@H](Cc2ccc(O)cc2)N(C)C(=O)[C@H](Cc2ccccc2)N2C(=O)[C@H](CC[C@H]2O)NC1=O` [lyngbyastatin 4], the “cytotoxicity” value in data set [2] (terminal Gac-sulfate) is on record as “no cytotoxicity”.

`CCCC(=O)N[C@H](CCC(N)=O)C(=O)N[C@@H]1C(=O)N[C@@H](CCCNC(N)=O)C(=O)N[C@H]2CC[C@@H](O)N(C2=O)[C@@H]([C@H](C)CC)C(=O)N(C)[C@@H](Cc2ccc(OC)c(Br)c2)C(=O)N[C@@H](C(C)C)C(=O)O[C@@H]1C` [symplocamide A] (Butyryl-[dQ]T[Cit][Ahp(3S,6R)alloIle][NMeTyr(3-Br,OMe)]V; ester 2-C): the “selectivity chymotrypsin over trypsin” value in data set [4] is given as “greater selectivity for chymotrypsin over trypsin”. Further, the “cytotoxicity to NCI-H460 lung cancer cells” value in data set [5] is listed as “remarkably cytotoxic”. Moreover, the IC50 was 0.04 µM in data set [5] (read-out: IC50 NCI-H460 lung cancer cells) and 0.029 µM in data set [6].

Source of the values: article PMC7847313 (Journal of natural products, 2018).
